From ChEMBL document CHEMBL1649583 (Antimicrob Agents Chemother, 2009)
Converted amounts (≈) assume the structure as drawn.

Legend:
[1] = Apparent oral clearance in human adults with pulmonary tuberculosis at 600 mg administered twice daily for 7 days; type: ADME, organism-based; conditions: in vivo
Summary of the method: (§1)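 Plasma was drawn at steady state, predose and at 1, 2, 4, 8, 12, 18 and 24 h, and stored at -80°C. Assay was validated HPLC with 0.5–30 μg/ml standards. A one-compartment population model (NPAG) gave median individual Bayesian estimates; other parameters came from standard equations.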

[2] = Cmax in human adults with pulmonary tuberculosis at 600 mg administered once daily for 5 days; type: ADME, organism-based; parameters: dose 600 mg; conditions: in vivo; summary of the method: as §1
[3] = test system: Homo sapiens; assay: Absorption rate constant in human adults with pulmonary tuberculosis at 600 mg administered daily for 7 days; type: ADME, organism-based; conditions: in vivo, 168 h
Summary of the method: (§2)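 Adults with pulmonary TB (once daily n=10, twice daily n=9) fasted overnight before the fifth morning dose. Plasma was drawn at steady state predose and 1, 2, 4, 8, 12, 18 and 24 h after dosing, stored at -80°C, and assayed by validated HPLC (standards 0.5–30 μg/ml). ka comes from a one-compartment NPAG population model fitted per regimen, reported as the median of individual Bayesian estimates.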

[4] = Cmax in human adults with pulmonary tuberculosis at 600 mg administered twice daily for 5 days; type: ADME, organism-based; parameters: dose 600 mg; conditions: in vivo; summary of the method: as §1
[5] = Cmax in human adults with pulmonary tuberculosis at 600 mg administered twice daily for 7 days; type: ADME, organism-based; parameters: dose 600 mg; conditions: in vivo; summary of the method: as §1
[6] = fT>MIC in human adults with pulmonary tuberculosis at 600 mg administered twice daily for 5 days; type: functional
Summary of the method: (§3)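 Steady-state plasma profiles after the fifth 600 mg dose, given once or twice daily, were fitted with a one-compartment population model. Concentrations were corrected to free drug assuming 31% protein binding. MIC came from each patient's pretreatment sputum isolate, tested by Bactec 460 and on Middlebrook 7H-10 agar. The result is the percent of the dosing interval with free drug above MIC.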

[7] = test system: Homo sapiens; assay: Absorption rate constant in human adults with pulmonary tuberculosis at 600 mg administered twice daily for 7 days; type: ADME, organism-based; conditions: in vivo, 168 h; summary of the method: as §2
[8] = test system: Mycobacterium tuberculosis; assay: Antimicrobial activity against Mycobacterium tuberculosis in human adults with pulmonary tuberculosis at 600 mg administered twice for 7 days; type: functional; conditions: 168 h
[9] = Elimination half life in human adults with pulmonary tuberculosis at 600 mg administered daily for 7 days; type: ADME, organism-based; conditions: in vivo, read-out: beta t1/2 (converted); summary of the method: as §1
[10] = Cmax in human adults with pulmonary tuberculosis at 600 mg administered daily for 7 days; type: ADME, organism-based; parameters: dose 600 mg; conditions: in vivo; summary of the method: as §1
[11] = Tmax in human adults with pulmonary tuberculosis at 600 mg administered daily for 7 days; type: ADME, organism-based; conditions: in vivo; summary of the method: as §1
[12] = test system: Mycobacterium tuberculosis; assay: Antimicrobial activity against Mycobacterium tuberculosis in human adults with pulmonary tuberculosis at 600 mg administered daily for 7 days; type: functional; conditions: 168 h
[13] = fT>MIC in human adults with pulmonary tuberculosis at 600 mg administered once daily for 5 days; type: functional; summary of the method: as §3
[14] = Elimination rate constant in human adults with pulmonary tuberculosis at 600 mg administered daily for 7 days; type: ADME, organism-based; conditions: in vivo; summary of the method: as §1
[15] = Elimination rate constant in human adults with pulmonary tuberculosis at 600 mg administered twice daily for 7 days; type: ADME, organism-based; conditions: in vivo; summary of the method: as §1
[16] = Apparent oral clearance in human adults with pulmonary tuberculosis at 600 mg administered daily for 7 days; type: ADME, organism-based; conditions: in vivo; summary of the method: as §1
[17] = Tmax in human adults with pulmonary tuberculosis at 600 mg administered twice daily for 7 days; type: ADME, organism-based; conditions: in vivo; summary of the method: as §1
[18] = Elimination half life in human adults with pulmonary tuberculosis at 600 mg administered twice daily for 7 days; type: ADME, organism-based; conditions: in vivo, read-out: beta t1/2 (converted); summary of the method: as §1

Compound: CC(=O)NC[C@H]1CN(c2ccc(N3CCOCC3)c(F)c2)C(=O)O1 [LINEZOLID]
- CL/F [1]: 80 mL/min
- Cmax [2]: 10300 ng/mL
- ka [3]: 1.5 h⁻¹
- Cmax [4]: 13400 ng/mL
- Cmax [5]: 19400 ng/mL
- fT>MIC [6]: 100%
- ka [7]: 2.7 h⁻¹
- MIC [8]: 0.5 µg/mL (≈ 1.48 µM)
- half-life [9]: 2.9 h
- Cmax [10]: 14900 ng/mL
- Tmax [11]: 1.5 h
- MIC [12]: 1 µg/mL (≈ 2.96 µM)
- fT>MIC [13]: 62.8%
- k el at 168 h [14]: 5.56e-05 s⁻¹
- k el at 168 h [15]: 5.56e-05 s⁻¹
- CL/F [16]: 118 mL/min
- Tmax [17]: 1 h
- half-life [18]: 4.6 h
